# PMC4969713 (Journal of Alzheimer's Disease, 2016)
# Counter-ions that a name gives are not always drawn.
# Columns and labels:
# CYP2C9 = CYP2C9 (Homo sapiens, UniProt P11712); experiment: Metabolism by recombinant CYP2C9; assay type: in vitro ADME
# [1] = Metabolism in rat microsomes; assay type: in vitro ADME; conditions: for Remaining quantity: AVN-101 1 μM, RLM
# hERG channel = hERG channel (Homo sapiens, UniProt Q12809); experiment: Target panel binding, hERG channel
# BALB/c mice = experiment: Tail suspension test; assay type: in vivo; conditions: AVN-101 0.05 mg/kg IP once daily for 4 days
# How it was run: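 Test compound dissolved in saline, injected IP into BALB/c mice once daily for 4 days, last injection 5 min before tail suspension; vehicle (saline) controls; fluoxetine and desipramine 15 mg/kg IP as positive controls, last dose 30 min before test. Immobility measured; at least 8 animals per group; Student t-test.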
# CYP2D6 = CYP2D6 (Homo sapiens, UniProt P10635); experiment: Metabolism by recombinant CYP2D6; assay type: in vitro ADME
# imidazoline I2 receptor = experiment: Radioligand binding competition, imidazoline I2
# healthy volunteers = experiment: Phase I tolerability, healthy volunteers; assay type: in vivo, human
# How it was run: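 Healthy volunteers received single oral doses. Venous blood was drawn through an IV catheter before dosing and at several time points after. Urine was collected before dosing and at 4 h and 24 h after. Systolic and diastolic pressure and heart rate were monitored.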
# [2] = Stability in human blood plasma; assay type: in vitro ADME; conditions: 30-min incubation, room temperature
# male Long Evans rats = experiment: Geller-Seifter conflict test; assay type: in vivo; conditions: IV, 5 min before test
# How it was run: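 Male Long Evans rats were food-deprived for 24 h, with at least 5 per group. Test compound was given IV via tail vein 5 min before testing. The test ran two 30-min sessions, unpunished and punished (conflict), with lever presses counted. Results were expressed as relative change versus the vehicle group.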
# femur bone marrow cells = experiment: Chromosomal aberrations in femur bone marrow cells; assay type: in vivo, mice
# How it was run: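 Mice 8–12 weeks old, male and female, were dosed orally with test compound or cyclophosphamide 20 mg/kg. Schedule was single dose with kill at 24 h, or qd for 5 days with kill 6 h after the last dose. Colchicine 4 mg/kg was given orally 2.5 h before decapitation. Femur marrow was put into 0.55% KCl at 37°C for 15 min, then spun. Scoring covered 100 metaphases per animal (500 per group), expressed as % aberrant cells.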
# 5-HT2A receptor = 5-HT2A receptor (Homo sapiens, UniProt P28223); experiment: Radioligand binding competition, 5-HT2A
# Monkeys (Macaca mulatta) = experiment: Q-T interval, monkeys; assay type: in vivo; conditions: 1 mg/kg IV; not affected
# guinea pigs = experiment: Q-T interval, guinea pigs; assay type: in vivo; conditions: 10 mg/kg IP
# 5-HT7 receptor = 5-HT7 receptor (Homo sapiens, UniProt P34969); conditions: Table 2; cited from earlier work
# H1 receptor = H1 receptor (Homo sapiens, UniProt P35367); experiment: Histamine-induced Ca2+ mobilization in SK-N-SH cells; assay type: cell-based
# How it was run: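 SK-N-SH cells challenged with 10μM histamine; transient rise in intracellular free Ca2+ recorded as the response, with test compound examined for blockade of this histamine-evoked signal.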
# Adrenergic α2B = Adrenergic α2B (Homo sapiens, UniProt P18089); experiment: Radioligand competition, adrenergic α2B; assay type: binding
# hNav1.5 = hNav1.5 (Homo sapiens, UniProt Q14524); experiment: Cardiac channel inhibition, hNav1.5; assay type: cell-based
# [3] = molecular target: calcium channels of N type (Homo sapiens, UniProt Q00975); experiment: Target panel binding, calcium channel N type
# [4] = Median lethal dose after single administration; design: species or system mice; conditions: male, CD1, mouse, in vivo
# How it was run: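 Male CD1 mice received a single dose of test compound in saline, IP at 80–200 mg/kg or orally at 200–700 mg/kg. Each dose went to a separate group (n = 6). LD50 with standard error was derived by probit analysis.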
# [5] = Pharmacokinetics in Wistar rats, IV/IP/PO; assay type: in vivo; conditions: for Fabs: based on AUC0 ⟶240; for Cmax / Tmax / half-life / k el / AUC: Wistar, rat, plasma, 5 mg/kg
# muscarinic M2 receptor = muscarinic M2 receptor (Homo sapiens, UniProt P08172); experiment: Target panel binding, muscarinic M2
# [6] = 1 mg/kg PO qd for 5 days, females
# [7] = 1 mg/kg PO qd for 5 days, males
# hNav1.5, sequence (Q14524 whole entry): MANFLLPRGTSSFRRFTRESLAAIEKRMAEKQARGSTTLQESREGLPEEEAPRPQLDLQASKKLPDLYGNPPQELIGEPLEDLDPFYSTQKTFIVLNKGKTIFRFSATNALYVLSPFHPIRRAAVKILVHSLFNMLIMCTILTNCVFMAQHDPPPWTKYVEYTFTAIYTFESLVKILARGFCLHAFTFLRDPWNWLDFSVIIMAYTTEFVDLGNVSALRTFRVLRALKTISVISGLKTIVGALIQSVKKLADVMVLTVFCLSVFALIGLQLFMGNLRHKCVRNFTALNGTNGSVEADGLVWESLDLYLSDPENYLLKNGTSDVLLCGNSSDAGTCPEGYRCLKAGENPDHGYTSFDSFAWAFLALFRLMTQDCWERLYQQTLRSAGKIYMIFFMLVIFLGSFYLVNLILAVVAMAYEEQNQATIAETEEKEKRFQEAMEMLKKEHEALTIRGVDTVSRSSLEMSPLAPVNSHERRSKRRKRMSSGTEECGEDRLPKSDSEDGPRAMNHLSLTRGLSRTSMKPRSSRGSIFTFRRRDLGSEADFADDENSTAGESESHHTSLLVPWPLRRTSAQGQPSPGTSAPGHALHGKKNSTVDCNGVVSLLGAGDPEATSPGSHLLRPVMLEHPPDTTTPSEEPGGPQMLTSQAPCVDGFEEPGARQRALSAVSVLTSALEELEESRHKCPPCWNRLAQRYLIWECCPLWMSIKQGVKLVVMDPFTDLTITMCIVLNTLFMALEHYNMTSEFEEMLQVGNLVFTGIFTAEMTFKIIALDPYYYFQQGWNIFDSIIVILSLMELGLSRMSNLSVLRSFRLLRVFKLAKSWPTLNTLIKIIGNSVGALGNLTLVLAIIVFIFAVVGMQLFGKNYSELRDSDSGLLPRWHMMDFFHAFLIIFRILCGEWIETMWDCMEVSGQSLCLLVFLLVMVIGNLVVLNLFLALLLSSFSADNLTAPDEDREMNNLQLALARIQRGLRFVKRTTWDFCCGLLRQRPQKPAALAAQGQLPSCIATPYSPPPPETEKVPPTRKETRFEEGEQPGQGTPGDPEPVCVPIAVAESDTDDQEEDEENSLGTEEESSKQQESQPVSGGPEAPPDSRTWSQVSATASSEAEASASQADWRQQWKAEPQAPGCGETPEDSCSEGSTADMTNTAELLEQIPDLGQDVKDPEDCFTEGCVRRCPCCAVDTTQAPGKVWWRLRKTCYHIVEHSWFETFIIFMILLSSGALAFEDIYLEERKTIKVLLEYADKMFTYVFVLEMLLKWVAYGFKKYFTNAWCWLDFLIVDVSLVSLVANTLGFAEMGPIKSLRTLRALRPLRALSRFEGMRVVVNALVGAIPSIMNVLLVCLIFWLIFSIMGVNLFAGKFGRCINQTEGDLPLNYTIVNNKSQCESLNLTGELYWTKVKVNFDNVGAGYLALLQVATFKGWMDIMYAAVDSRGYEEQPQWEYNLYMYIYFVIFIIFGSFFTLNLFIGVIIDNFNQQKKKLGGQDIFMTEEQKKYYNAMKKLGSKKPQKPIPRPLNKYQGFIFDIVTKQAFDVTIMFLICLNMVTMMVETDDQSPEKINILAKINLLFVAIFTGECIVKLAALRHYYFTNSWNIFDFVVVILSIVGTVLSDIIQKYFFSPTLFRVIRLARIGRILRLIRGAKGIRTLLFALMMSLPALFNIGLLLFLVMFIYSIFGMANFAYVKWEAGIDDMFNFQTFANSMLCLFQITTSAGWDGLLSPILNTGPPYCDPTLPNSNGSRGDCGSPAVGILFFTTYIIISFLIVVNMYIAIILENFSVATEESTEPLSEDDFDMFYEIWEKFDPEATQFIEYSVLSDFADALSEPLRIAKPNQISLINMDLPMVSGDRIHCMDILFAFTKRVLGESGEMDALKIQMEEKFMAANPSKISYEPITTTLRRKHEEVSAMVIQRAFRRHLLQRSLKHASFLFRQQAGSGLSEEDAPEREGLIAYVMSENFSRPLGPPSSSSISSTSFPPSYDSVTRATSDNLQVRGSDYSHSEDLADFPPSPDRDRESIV
# H1 receptor, sequence (P35367 whole entry): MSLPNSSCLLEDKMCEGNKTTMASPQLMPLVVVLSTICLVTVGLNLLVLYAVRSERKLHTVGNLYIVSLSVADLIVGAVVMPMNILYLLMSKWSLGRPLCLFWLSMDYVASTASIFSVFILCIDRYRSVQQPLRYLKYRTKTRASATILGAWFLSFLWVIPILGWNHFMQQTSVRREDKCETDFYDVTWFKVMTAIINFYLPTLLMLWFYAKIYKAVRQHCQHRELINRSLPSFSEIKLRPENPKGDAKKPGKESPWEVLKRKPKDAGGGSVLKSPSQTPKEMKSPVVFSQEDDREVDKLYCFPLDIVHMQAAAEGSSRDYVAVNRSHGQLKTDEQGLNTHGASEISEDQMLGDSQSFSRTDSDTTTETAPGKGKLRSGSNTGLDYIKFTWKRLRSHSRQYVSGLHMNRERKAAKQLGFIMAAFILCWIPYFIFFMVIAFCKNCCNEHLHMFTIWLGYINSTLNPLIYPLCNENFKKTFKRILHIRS
# CYP2D6, sequence (P10635 whole entry): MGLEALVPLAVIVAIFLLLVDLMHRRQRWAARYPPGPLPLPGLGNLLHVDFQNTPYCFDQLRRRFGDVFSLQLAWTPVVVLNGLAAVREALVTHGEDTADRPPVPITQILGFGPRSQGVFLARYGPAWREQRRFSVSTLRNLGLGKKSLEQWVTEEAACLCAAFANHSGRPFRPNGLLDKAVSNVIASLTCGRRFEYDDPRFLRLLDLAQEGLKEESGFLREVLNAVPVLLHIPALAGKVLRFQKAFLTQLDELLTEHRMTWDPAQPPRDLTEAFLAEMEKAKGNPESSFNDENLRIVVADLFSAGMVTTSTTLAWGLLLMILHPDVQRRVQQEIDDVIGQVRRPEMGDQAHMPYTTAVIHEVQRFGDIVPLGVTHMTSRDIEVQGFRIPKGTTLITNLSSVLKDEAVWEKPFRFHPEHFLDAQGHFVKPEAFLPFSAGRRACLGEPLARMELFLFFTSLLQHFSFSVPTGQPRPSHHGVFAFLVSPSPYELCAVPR
# CYP2C9, sequence (P11712 whole entry): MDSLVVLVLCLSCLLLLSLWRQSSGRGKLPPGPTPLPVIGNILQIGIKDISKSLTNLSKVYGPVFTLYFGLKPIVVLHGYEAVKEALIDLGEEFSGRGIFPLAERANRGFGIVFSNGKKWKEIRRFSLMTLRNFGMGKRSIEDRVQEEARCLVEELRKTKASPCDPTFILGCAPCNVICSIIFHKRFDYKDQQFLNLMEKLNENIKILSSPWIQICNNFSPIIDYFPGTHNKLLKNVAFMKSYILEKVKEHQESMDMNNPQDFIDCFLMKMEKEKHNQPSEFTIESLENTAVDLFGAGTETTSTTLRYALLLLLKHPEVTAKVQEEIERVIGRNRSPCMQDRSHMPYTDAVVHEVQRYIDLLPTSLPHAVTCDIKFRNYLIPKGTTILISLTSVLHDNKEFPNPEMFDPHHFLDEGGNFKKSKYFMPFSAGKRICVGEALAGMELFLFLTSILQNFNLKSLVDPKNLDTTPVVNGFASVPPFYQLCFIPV
# 5-HT2A receptor, sequence (P28223 whole entry): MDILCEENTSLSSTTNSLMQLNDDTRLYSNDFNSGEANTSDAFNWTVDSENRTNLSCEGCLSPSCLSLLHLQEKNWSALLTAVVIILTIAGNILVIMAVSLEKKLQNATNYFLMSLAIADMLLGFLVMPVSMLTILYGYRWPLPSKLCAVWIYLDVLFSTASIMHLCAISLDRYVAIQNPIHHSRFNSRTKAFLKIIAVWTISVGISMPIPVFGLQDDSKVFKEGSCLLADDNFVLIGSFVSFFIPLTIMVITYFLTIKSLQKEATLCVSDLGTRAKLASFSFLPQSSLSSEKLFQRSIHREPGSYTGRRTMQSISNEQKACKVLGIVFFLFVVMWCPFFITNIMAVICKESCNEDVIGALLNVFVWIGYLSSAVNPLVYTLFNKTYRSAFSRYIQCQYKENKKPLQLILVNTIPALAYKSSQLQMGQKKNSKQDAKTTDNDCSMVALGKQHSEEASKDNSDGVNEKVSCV
# Adrenergic α2B, sequence (P18089 whole entry): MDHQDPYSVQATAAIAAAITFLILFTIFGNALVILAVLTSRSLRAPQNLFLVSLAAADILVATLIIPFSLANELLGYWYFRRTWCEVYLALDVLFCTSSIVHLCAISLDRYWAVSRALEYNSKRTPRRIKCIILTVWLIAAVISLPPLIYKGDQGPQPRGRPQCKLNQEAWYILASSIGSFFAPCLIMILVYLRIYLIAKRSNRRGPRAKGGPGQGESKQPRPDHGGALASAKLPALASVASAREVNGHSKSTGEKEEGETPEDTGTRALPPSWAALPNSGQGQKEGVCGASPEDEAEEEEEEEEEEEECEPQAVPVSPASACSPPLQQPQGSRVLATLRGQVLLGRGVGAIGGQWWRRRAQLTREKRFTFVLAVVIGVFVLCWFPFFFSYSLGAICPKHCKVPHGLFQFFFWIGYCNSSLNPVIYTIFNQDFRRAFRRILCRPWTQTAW
# 5-HT7 receptor, sequence (P34969 whole entry): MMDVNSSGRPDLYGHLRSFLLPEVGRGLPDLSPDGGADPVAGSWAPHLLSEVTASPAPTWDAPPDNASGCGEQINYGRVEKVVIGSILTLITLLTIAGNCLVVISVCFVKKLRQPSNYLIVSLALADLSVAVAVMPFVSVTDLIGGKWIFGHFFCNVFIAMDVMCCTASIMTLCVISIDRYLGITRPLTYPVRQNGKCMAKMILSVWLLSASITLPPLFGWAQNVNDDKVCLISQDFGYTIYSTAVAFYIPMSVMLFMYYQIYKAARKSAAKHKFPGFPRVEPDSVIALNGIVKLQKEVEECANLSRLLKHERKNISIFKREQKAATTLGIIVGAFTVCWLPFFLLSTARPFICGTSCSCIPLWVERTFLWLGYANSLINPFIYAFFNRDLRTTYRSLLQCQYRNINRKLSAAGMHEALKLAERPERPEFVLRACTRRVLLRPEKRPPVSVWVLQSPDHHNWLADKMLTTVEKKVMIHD
compound,measurement,setting,value
"Cc1ccc2c(c1)c1c(n2CCc2ccccc2)CCN(C)C1 [AVN-101, 2,8-dimethyl-5-penethyl-2,3,4,5-tetra-hydro-1h-pyrido[[4,3-B]]indole hydrochloride]","remaining at 0.5 h, 2 µM",CYP2C9,110%
same,k el,[1]; 1μM,0.352
same,Remaining quantity,[1]; 7.9 min,<1%
same,Remaining quantity,[1]; 30 min,<1%
same,half-life at 1 µM,"[1]; rat, liver microsomes",1.97 min
same,k el at 1 μM,"[1]; rat, liver microsomes",0.00558 s⁻¹
same,microsomal CLint at 1 µM,"[1]; rat, liver microsomes",703 µL/min/mg
same,binding,hERG channel,does not bind
same,decrease in immobility time,BALB/c mice,comparable to that observed with either Fluoxetine or Desipramine
same,"remaining at 0.5 h, 2 µM",CYP2D6,0%
same,Ki,imidazoline I2 receptor,179 nM
same,sleepiness,"healthy volunteers; 20 mg, 8 volunteers per group",3 volunteers
same,adverse effects,"healthy volunteers; 20 mg, first half of the day",some adverse effects were detected in five volunteers
same,"blood pressure, one person","healthy volunteers; 20 mg, 141/88 before to 157/87 (2 h–4 h) and 155/77 (6 h–7.5 h)",transient increase in systolic pressure
same,QT interval in ECG,"healthy volunteers; 2, 4, 10, 20 mg single PO dose",No QT interval prolongation
same,biochemical and clinical parameters of blood and urine,healthy volunteers; all dose groups,in a normal range
same,tolerability,"healthy volunteers; orally, doses of up to 20 mg daily",well tolerated
same,residual amount of original compound,[2],68%
same,activity during unpunished rewards session,male Long Evans rats,no effect observed
same,activity during punished conflict rewards session,male Long Evans rats; compared to vehicle,significantly increased
same,Cells with multiple aberrations,femur bone marrow cells; [6],0%
same,Total altered metaphases (%),femur bone marrow cells; [6],0.8 ± 0.4%
same,"cells with aberration, Double fragment",femur bone marrow cells; [6],0%
same,"cells with aberration, Single fragment",femur bone marrow cells; [6],0.8%
same,"cells with aberration, exchanges",femur bone marrow cells; [6],0%
same,"cells with aberration, gaps",femur bone marrow cells; [6],0%
same,Cells with multiple aberrations,femur bone marrow cells; [7],0%
same,Total altered metaphases (%),femur bone marrow cells; [7],1.4 ± 0.5%
same,"cells with aberration, Double fragment",femur bone marrow cells; [7],0%
same,"cells with aberration, Single fragment",femur bone marrow cells; [7],1.2%
same,"cells with aberration, exchanges",femur bone marrow cells; [7],0%
same,"cells with aberration, gaps",femur bone marrow cells; [7],0.2%
same,Cells with multiple aberrations,"femur bone marrow cells; 1 mg/kg PO single dose, males",0%
same,Total altered metaphases (%),"femur bone marrow cells; 1 mg/kg PO single dose, males",1.2 ± 0.5%
same,"cells with aberration, Double fragment","femur bone marrow cells; 1 mg/kg PO single dose, males",0%
same,"cells with aberration, Single fragment","femur bone marrow cells; 1 mg/kg PO single dose, males",1.2%
same,"cells with aberration, exchanges","femur bone marrow cells; 1 mg/kg PO single dose, males",0%
same,"cells with aberration, gaps","femur bone marrow cells; 1 mg/kg PO single dose, males",0%
same,Cells with multiple aberrations,"femur bone marrow cells; 20 mg/kg PO single dose, males",0%
same,Total altered metaphases (%),"femur bone marrow cells; 20 mg/kg PO single dose, males",1.6 ± 0.6%
same,"cells with aberration, Double fragment","femur bone marrow cells; 20 mg/kg PO single dose, males",0%
same,"cells with aberration, Single fragment","femur bone marrow cells; 20 mg/kg PO single dose, males",0.6%
same,"cells with aberration, exchanges","femur bone marrow cells; 20 mg/kg PO single dose, males",0%
same,"cells with aberration, gaps","femur bone marrow cells; 20 mg/kg PO single dose, males",1.0%
same,Ki,5-HT2A receptor,1.2 to 2 nM
same,QT interval,Monkeys (Macaca mulatta),0.22 ± 0.04 s
same,heart rate,Monkeys (Macaca mulatta),ca. 175 beats/min
same,increase in the QT interval over vehicle,guinea pigs,≤ 10%
same,Ki,5-HT7 receptor,0.153 nM
same,receptor activation,H1 receptor,activated neither H1 nor H2 receptors
same,blockade of agonist-induced cell response,"H1 receptor; 10μM histamine, Ca2+ mobilization",effectively blocked
same,Ki,Adrenergic α2B,0.41 to 3.6 nM
same,IC50,hNav1.5,2400 nM
same,inhibition at 31.6 µM,hNav1.5; read-out: % Inhibition at 31.6μM,97%
same,binding,[3],does not bind
same,LD50 at 2 weeks,[4]; ip,105 ± 5 mg/kg
same,LD50 at 2 weeks,[4]; po,331 ± 101 mg/kg
same,Fabs,[5]; IP 5 mg/kg,26.3%
same,Fabs,[5]; PO 5 mg/kg,8.5%
same,Cmax,[5]; ip,278 ng/mL
same,Tmax,[5]; ip,5 min
same,half-life,[5]; ip,177 min
same,k el,[5]; ip,6.5e-05 s⁻¹
same,AUC,"[5]; ip, AUC0 ⟶240, IP 5 mg/kg",1900 ng·h/mL
same,AUC,"[5]; ip, AUC0 ⟶∞, IP 5 mg/kg",2830 ng·h/mL
same,Cmax,[5]; iv,847 ng/mL
same,Tmax,[5]; iv,5 min
same,half-life,[5]; iv,57.5 min
same,k el,[5]; iv,0.000202 s⁻¹
same,AUC,"[5]; iv, AUC0 ⟶240, IV 5 mg/kg",721 ng·h/mL
same,AUC,"[5]; iv, AUC0 ⟶∞, IV 5 mg/kg",7530 ng·h/mL
same,Cmax,[5]; po,50 ng/mL
same,Tmax,[5]; po,5 min
same,half-life,[5]; po,117 min
same,k el,[5]; po,9.83e-05 s⁻¹
same,AUC,"[5]; po, AUC0 ⟶240, PO 5 mg/kg",614 ng·h/mL
same,AUC,"[5]; po, AUC0 ⟶∞, PO 5 mg/kg",810 ng·h/mL
same,binding,muscarinic M2 receptor,does not bind
